# A selection: hits, their analogues and other compounds. The true share with any hit is near 2.4%.
# SR-BI HDL uptake – blocks mouse SR-BI lipid uptake from DiI-HDL. Q61009. ldlA[mSR-BI] CHO cells, DiI-HDL uptake fluorescence, 3 h. inhibition, % at 12.5 µM. 320,000 tested, 0.96% active. AID 488896;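 active = mean replicate inhibition of at least 70% and a set share of replicates each scoring 70 or more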;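 note: 0% = median of neutral control wells and 100% = median of positive control wells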
# Target sequence (Q61009 whole entry, looked up): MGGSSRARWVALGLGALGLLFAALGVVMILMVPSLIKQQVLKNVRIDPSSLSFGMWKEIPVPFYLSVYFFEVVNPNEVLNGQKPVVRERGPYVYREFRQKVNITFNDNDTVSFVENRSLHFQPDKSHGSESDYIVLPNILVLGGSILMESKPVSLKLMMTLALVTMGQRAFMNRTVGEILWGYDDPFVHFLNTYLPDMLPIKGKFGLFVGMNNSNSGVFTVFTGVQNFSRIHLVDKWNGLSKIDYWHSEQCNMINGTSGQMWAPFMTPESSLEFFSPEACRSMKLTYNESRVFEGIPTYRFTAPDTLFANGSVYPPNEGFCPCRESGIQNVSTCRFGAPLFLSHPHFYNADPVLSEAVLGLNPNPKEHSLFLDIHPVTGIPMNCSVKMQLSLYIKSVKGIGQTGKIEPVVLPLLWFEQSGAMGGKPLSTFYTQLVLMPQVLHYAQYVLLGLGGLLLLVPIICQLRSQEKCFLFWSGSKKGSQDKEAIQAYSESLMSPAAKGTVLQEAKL
# SR-BI uptake up – SR-BI HDL lipid transfer activation; CHO ldlA[mSR-BI] cells, DiI-HDL uptake fluorescence, 3 h; 100 = double the neutral-control signal; activation, % at 12.5 µM; 320,000 tested, 0.096% active; AID 504775;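 active = mean replicate activation of at least 60% and every replicate at or above 60%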;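 note: 0% = median plate neutral-control signal and 100% = twice that signal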
#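 Test system: SR-BI-overexpressing, LDLR-lacking CHO cells. Measured by: DiI fluorescence, bottom read. Medium: Ham's F12 with 0.5% BSA, HEPES 25 mM, pH 7.4. Timing: 3 h uptake period with compound, 37 °C.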
# Calb FLC – C. albicans growth modulation with fluconazole; growth inhibition, % (no concentration beside the values); 300,000 tested, 0.57% active; C. albicans CaCi-2 + fluconazole, Alamar Blue growth, 48 h; AID 1979;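 active = growth inhibition above about 58% in most replicates, limit read from the data, passing the limit was not always enough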;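 note: all wells also contain fluconazole at 8 µg/ml as a sub-toxic cotreatment; 0% = median of DMSO wells and 100% = median of geldanamycin control wells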
# HTR2A ag – activates the mouse 5-HT2A serotonin receptor; CHO-K1 mHTR2A beta-arrestin complementation, luminescence; percent of 30 µM serotonin response; activation, % at 7.6 µM; 360,000 tested, 0.66% active; AID 624169;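 active = activation above a run cutoff, the mean activation of all tested compounds plus 3 SD, cut at about 14% in these data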;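 note: 0% = plate median of compound wells and 100% = 30 µM serotonin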
# MIN6 prolif-1 – induces beta-cell replication in MIN6 cells; MIN6 cells proliferation, ATPlite luminescence, 48 h; cells starved in 0.2% serum; 100% = growth in 10% serum; proliferation, % at 10 µM; 330,000 tested, 0.29% active; AID 2380;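 active = compounds whose signal lies at least 3.5 SD above the mean of all wells on their plate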;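 note: 0% = DMSO-treated cells in low-serum medium and 100% = 10% serum control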
# Ins promoter up – MIN6 insulin promoter up-regulation | z-score at 5 µM | AID 1625 | 190,000 tested, 0.3% active | MIN6 insulin promoter-GFP reporter, high-content imaging; active compounds read high;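 active = z-score above 3 at 5 µM with at least 500 cells counted in the well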
# MIN6 prolif-2 – confirmation of inducers of beta-cell replication in MIN6 cells; shares compounds with MIN6 prolif-1; MIN6 beta-cell proliferation, ATPlite luminescence, 48 h; cells kept in 0.2% serum; scaled between 0.2% and 10% serum; proliferation increase, % at 50 µM; 920 tested, under 10 active;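 active = proliferation increase above 40% at any of the four tested concentrations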
# Numbers without * were called inactive; u = inconclusive; x = not tested or not shown; ! = a repeat was not active.
SMILES,SR-BI HDL uptake,SR-BI uptake up,Calb FLC,HTR2A ag,MIN6 prolif-1,Ins promoter up,MIN6 prolif-2
Cc1ccc(NC(=O)c2ccc(C)c(S(=O)(=O)N3CCOCC3)c2)nc1,4,-4,-3,11,13*,x,-3
Cc1onc(-c2ccccc2)c1C(O)c1ccc(F)cc1 (stereo not given),15,-15,-18,-4,10*,x,-2
COc1cccc(CN(CC2CCCO2)S(=O)(=O)c2ccc(-n3cnnn3)c(OC)c2)c1 (stereo not given),-3,3,6,-2,9.3*,-0.28,0
CCOC(=O)[C@]12CCCC=C1N(Cc1ccc(Cl)cc1Cl)C(=O)[C@H](CC(=O)N1CCN(C(=O)c3ccco3)CC1)C2,x,x,x,-1,x,x,x
Cc1ccc(C)c(S(=O)(=O)NC2CCS(=O)(=O)C2)c1 (stereo not given),-1,1,-5,2,12*,x,-2
O=C(O)C(C1CCCCC1)C1(O)CCCC1 (stereo not given),-45,45,x,2,x,x,x
Cc1cccc(N2CCN(C(=O)c3cccc(S(=O)(=O)N4CCOCC4)c3)CC2)c1C,13,-13,x,3,-1,x,x
CCNC(=O)C1(C)CCN(C(=O)c2c(F)cccc2F)C1 (stereo not given),x,x,x,-3,x,x,x
CCCn1c(SCC(=O)c2c(C)[nH]c(C)c2C(=O)OCC)nc2ccccc21,18,-18,-13,-3,6.8*,-0.86,-4
CC1CCCC(C)N1C(=O)c1cccc2c1-c1ccccc1/C2=N/O (stereo not given),6,-6,x,-6,5.5*,x,-6
O=C(CSc1nnc(-c2ccc(Cl)cc2Cl)n1C1CCCCC1)N1CCCC1,6,-6,-3,-3,1,x,x
C=CC[C@@H](CC(=O)N(CCO)Cc1ccccc1)C(=O)N[C@H](COC(=O)[C@H](CC=C)CC(=O)OC(C)(C)C)Cc1c[nH]c2ccccc12,12,-12,x,-4,-5,x,x
O=C(c1ccc(S(=O)(=O)Nc2ccccc2)cc1)N1CCC1,-29,29,2,2,5,x,x
COc1ccc(CNC(=O)COC(=O)c2ccc(Br)c(S(=O)(=O)N3CCOCC3)c2)cc1,3,-3,x,-1,-2,x,x
Cc1[nH]nc2ncc(C(=O)c3ccccc3O)cc12,3,-3,0,-1,12*,0.86,2
Cc1ccc(SC[C@H](C)CN2CC[C@H](C(C)(C)C)CCC2=O)cc1,-7,7,-5,9,-5,x,x
COC(=O)c1sccc1NC(=O)c1ccc(OC)cc1OC,24,-24,21,-2,7.8*,-0.13,-3
NC(=O)c1[nH]cnc1N,0,0,-5,1,12*!,x,-1
COC(=O)c1cc(C(=O)c2ccc(Cl)cc2Cl)cn1C,3,-3,42,0,-2,0.11,x
COCCOc1ccc(C(F)(F)F)cc1NC(=O)c1ccccc1F,24,-24,1,2,6.7*,-0.15,0
O=S(=O)(NCCN1CCCC1)c1ccc(Cl)cc1,7,-7,1,-6,-2,x,x
COc1ccc(NC(=O)C(C)Sc2nnc(C3CC3)n2C2CC2)cc1 (stereo not given),-21,21,x,-7,-1,x,x
COc1cc2c(cc1OC)CN(C(=O)c1sccc1C)CC2,5,-5,-5,-1,5.1*,-0.31,0
CCN(CC)C(=O)CN1C(=O)C2CC=C(Cl)CC2C1=O (stereo not given),-25,25,0,-2,6.9*,0.29,1
Cc1ccc(CNC(=O)CCNC(=O)N2CCn3c2nc2ccccc23)cc1,-8,8,3,2,14*,x,-2
SMILES,SR-BI HDL uptake,SR-BI uptake up,Calb FLC,HTR2A ag,MIN6 prolif-1,Ins promoter up,MIN6 prolif-2
Cc1cccc(C)c1NC(=O)CSc1nc(C2CC2)nc2ccccc12,x,x,-3,4,0.0*,x,2
CCc1noc(C)c1C(=O)N1CCN(S(=O)(=O)c2c(C)c(C)cc(C)c2C)CC1,5,-5,4,1,14*,x,-2
Cc1cc2nc(C)c(=O)n(C)c2cc1C,-32,32,-8,6,7.3*,0.11,2
CC12C(=O)N(c3nccs3)C(=O)C1(C)C1CCC2O1 (stereo not given),x,x,x,-2,x,x,x
Cn1c(=N)n(CC(=O)O)c2ccccc21,-26,26,15,6,5.8*,0.2,0
COc1ccc(N2CN=C3SCC(=O)N3C2)cc1,-10,10,7,4,-2,x,x
COCCNC(=O)CCCn1c(=O)c2ccccc2n(CC(=O)NCCC2=CCCCC2)c1=O,-11,11,-5,4,x,-0.48,x
CC(=O)C1=C(O)C(=O)N(Cc2ccccc2)C1c1ccc(N(C)C)cc1 (stereo not given),-15,15,3,9,6.1*,x,0
CCOc1ccc(S(=O)(=O)N(CC)CC)cc1NC(=O)CSCc1c(C)noc1C,9,-9,26,4,11*,x,-3
COc1ccc(/C(C)=N/NC(=O)C(NC(=O)c2ccccc2)c2n[nH]c(=O)c3ccccc23)c(OC)c1 (stereo not given),x,x,6,4,6.8*,-0.51,4
CC(OC(=O)/C=C/c1ccccc1)C(=O)N1CCc2ccccc21 (stereo not given),-22,22,-4,-2,4,x,x
Cc1cc(C)n(CCNC(=O)[C@H]2O[C@@H](n3ccc(=O)[nH]c3=O)[C@H](O)[C@@H]2O)n1,x,x,x,2,x,x,x
CCN(CC)CCP(=O)(c1ccccc1)c1ccccc1,u,-71,0,-5,4.6*,x,-3
COc1cc(CC(=O)NCCCc2ccccc2)cc(OC)c1OC,-8,8,1,1,6.0*,x,-2
Cc1noc(C)c1S(=O)(=O)NC(=O)C1(C)CCN1C(=O)Cc1ccc(Cl)cc1Cl (stereo not given),x,x,x,0,x,x,x
Nc1nc(Nc2ccc(Cl)cc2)nc(NCCO)c1[N+](=O)[O-],x,x,1,-9,15*,-0.63,4
C/C(=N\NC(=O)C1CC1)c1ccccc1O,-13,13,-2,0,11*,-0.87,-2
N#C/C(=C/c1ccccc1)C(=O)NCc1ccccc1,14,-14,-6,4,-2,0.62,x
COCCNC(=O)c1ccc(C)cc1C,-15,15,-5,2,7.9*,-0.2,1
CCc1nc2c(OCc3ccc(Cl)cc3)cccn2c1N(C)C(=O)c1ccc2c(c1)OCO2,x,x,x,-3,x,x,x

# Bioassay records deposited in PubChem BioAssay by several laboratories.
